# Columns and labels:
# Type in all cases: functional
# Mus musculus [1] = experiment: Minimal nontoxic dose in the mouse hot plate method by subcutaneous administration
# Mus musculus [2] = experiment: Antinociceptive effect expressed as licking latency determined at 6 mg/kg after 60 minutes of subcutaneous administration in the mouse hotplate test
# Outline: (§1)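 Male Swiss albino mice (23-30 g) were placed on a plate held at 52.5 ± 0.1 °C. Fore or hind paw licking was the endpoint. Latency was timed before dosing and at intervals up to 60 min after, with a 45 s cutoff. Mice scoring below 12 or over 18 s in the pretest were excluded. Compounds were given in saline or 1% CMC at 10 mL/kg sc or po.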
# Mus musculus [3] = experiment: Maximal analgesic dose required to cause antinociceptive effect in the mouse hot plate method by subcutaneous administration
# Mus musculus [4] = experiment: Antinociceptive effect expressed as licking latency determined at 6 mg/kg after 30 minutes of subcutaneous administration in the mouse hotplate test; outline: as §1
# Mus musculus [5] = species on record: Mus musculus; experiment: Antinociceptive effect determined before treatment in the mouse hotplate test; set-up: unit not given beside the values; outline: as §1
# Mus musculus [6] = experiment: Antinociceptive effect expressed as licking latency determined at 6 mg/kg after 45 minutes of subcutaneous administration in the mouse hotplate test; outline: as §1
# Mus musculus [7] = experiment: Percentage of analgesic efficacy compared to morphine at 8 mg/kg
# Outline: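 Analgesic efficacy was measured in the mouse hot-plate test (52.5 °C, paw-licking latency) at the maximal analgesic dose. It is expressed as a percentage of the maximal effect of morphine (8 mg/kg sc), which is taken as 100%.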
# Mus musculus [8] = experiment: Antinociceptive effect expressed as licking latency determined at 6 mg/kg after 15 minutes of subcutaneous administration in the mouse hotplate test; outline: as §1
# Mus musculus [9] = experiment: Percentage of antagonism exerted by reserpine at 2 mg/kg
# Mus musculus [10] = experiment: Antinociceptive effect expressed as licking latency determined at 20 mg/kg after 30 minutes of subcutaneous administration in the mouse hotplate test; outline: as §1
# Mus musculus [11] = experiment: Antinociceptive effect expressed as licking latency determined at 20 mg/kg after 60 minutes of subcutaneous administration in the mouse hotplate test; outline: as §1
# Mus musculus [12] = experiment: Antinociceptive effect expressed as licking latency determined at 20 mg/kg after 15 minutes of subcutaneous administration in the mouse hotplate test; outline: as §1
# Mus musculus [13] = experiment: Antinociceptive effect expressed as licking latency determined at 20 mg/kg after 45 minutes of subcutaneous administration in the mouse hotplate test; outline: as §1
# Mus musculus [14] = experiment: Antinociceptive effect expressed as licking latency determined at 8 mg/kg after 60 minutes of subcutaneous administration in the mouse hotplate test
# Outline: (§2)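 Male Swiss albino mice (23-30 g), acclimatised 24 h at 23 ± 1 °C. Dosed sc in 10 mL kg⁻¹ of saline, 1% carboxymethylcellulose, or saline + DMSO 2:1 vehicle. Placed on a 52.5 ± 0.1 °C hot plate, timed to fore or hind paw licking. Pretest latency had to be 12–18 s. Cutoff was 45 s. Latency was read before dosing and at 15, 30, 45 and 60 min after.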
# Mus musculus [15] = experiment: Antinociceptive effect expressed as licking latency determined at 8 mg/kg after 15 minutes of subcutaneous administration in the mouse hotplate test; outline: as §2
# Mus musculus [16] = experiment: Antinociceptive effect expressed as licking latency determined at 8 mg/kg after 30 minutes of subcutaneous administration in the mouse hotplate test; outline: as §2
# Mus musculus [17] = experiment: Antinociceptive effect expressed as licking latency determined at 8 mg/kg after 45 minutes of subcutaneous administration in the mouse hotplate test; outline: as §2
# Mus musculus [18] = experiment: Antinociceptive effect expressed as licking latency determined at 1 mg/kg after 45 minutes of subcutaneous administration in the mouse hotplate test; outline: as §1
# Mus musculus [19] = experiment: Antinociceptive effect expressed as licking latency determined at 1 mg/kg after 60 minutes of subcutaneous administration in the mouse hotplate test; outline: as §1
# Mus musculus [20] = experiment: Antinociceptive effect expressed as licking latency determined at 1 mg/kg after 15 minutes of subcutaneous administration in the mouse hotplate test; outline: as §1
# Mus musculus [21] = experiment: Antinociceptive effect expressed as licking latency determined at 1 mg/kg after 30 minutes of subcutaneous administration in the mouse hotplate test; outline: as §1
# Mus musculus [22] = experiment: Maximal analgesic dose required to cause antinociceptive effect in the mouse hot plate method by oral administration
# Mus musculus [23] = experiment: Antinociceptive effect expressed as licking latency determined at 10 mg/kg after 45 minutes of oral administration in the mouse hotplate test; outline: as §1
# Mus musculus [24] = experiment: Antinociceptive effect expressed as licking latency determined at 10 mg/kg after 30 minutes of oral administration in the mouse hotplate test; outline: as §1
# Mus musculus [25] = experiment: Antinociceptive effect expressed as licking latency determined at 10 mg/kg after 60 minutes of oral administration in the mouse hotplate test; outline: as §1
# Mus musculus [26] = experiment: Antinociceptive effect expressed as licking latency determined at 10 mg/kg after 15 minutes of oral administration in the mouse hotplate test; outline: as §1
# Mus musculus [27] = experiment: Antinociceptive effect expressed as licking latency determined at 3 mg/kg after 60 minutes of subcutaneous administration in the mouse hotplate test; outline: as §1
# Mus musculus [28] = experiment: Antinociceptive effect expressed as licking latency determined at 3 mg/kg after 30 minutes of subcutaneous administration in the mouse hotplate test; outline: as §1
# Mus musculus [29] = experiment: Antinociceptive effect expressed as licking latency determined at 3 mg/kg after 15 minutes of subcutaneous administration in the mouse hotplate test; outline: as §1
# Mus musculus [30] = experiment: Antinociceptive effect expressed as licking latency determined at 3 mg/kg after 45 minutes of subcutaneous administration in the mouse hotplate test; outline: as §1
Structure (SMILES),MNTD (Mus musculus [1]) [mg/kg],MAD (Mus musculus [3]) [mg/kg],Activity (Mus musculus [5]),Analgesic effect (Mus musculus [7]) [%],Antagonism (Mus musculus [9]) [%],Licking latency (Mus musculus [10]),Licking latency (Mus musculus [11]),Licking latency (Mus musculus [12]),Licking latency (Mus musculus [13]),also measured
Cc1nn(CCCN2CCN(c3cccc(Cl)c3)CC2)c(=O)c(N)c1C(C)O (configuration not stated),40,0.3,14.5,101,100,–,–,–,–,Licking latency (Mus musculus [2]): 23.3; Licking latency (Mus musculus [4]): 33.7; Licking latency (Mus musculus [6]): 29.3; Licking latency (Mus musculus [8]): 22.4
Cc1nn(CCCN2CCN(c3cccc(Cl)c3)CC2)c(=O)c2noc(C)c12,40,10,16.6,72,92,24,17.6,18,22.6,–
CN1CC[C@]23c4c5ccc(O)c4O[C@H]2[C@@H](O)C=C[C@H]3[C@H]1C5 [MORPHINE],30,0.2,14.6,100,0,–,–,–,–,Licking latency (Mus musculus [14]): 23.8; Licking latency (Mus musculus [15]): 24.5; Licking latency (Mus musculus [16]): 28.7; Licking latency (Mus musculus [17]): 26.4
Cc1noc2c(-c3ccccc3)nn(CCCN3CCN(c4cccc(Cl)c4)CC3)c(=O)c12,60,0.3,14.6,104,100,34.5,29.3,19.6,31.2,–
C=Cc1c(C)nn(CCCN2CCN(c3cccc(Cl)c3)CC2)c(=O)c1N,20,0.1,14.2,100,61,–,–,–,–,Licking latency (Mus musculus [18]): 28.2; Licking latency (Mus musculus [19]): 22.6; Licking latency (Mus musculus [20]): 21.3; Licking latency (Mus musculus [21]): 33.5
CCOC(=O)c1nn(CCCN2CCN(c3cccc(Cl)c3)CC2)c(=O)c2noc(C)c12,40,10,16,71,0,23.8,17.8,22.2,23.2,–
Cc1onc2c(=O)n(CCCN3CCN(c4cccc(Cl)c4)CC3)nc(-c3ccccc3)c12,50,–,15.1,75,94,–,–,–,–,MAD (Mus musculus [22]): 1 mg/kg; Licking latency (Mus musculus [23]): 19.1; Licking latency (Mus musculus [24]): 25.1; Licking latency (Mus musculus [25]): 16.6; Licking latency (Mus musculus [26]): 20.8
CC(=O)c1c(C)nn(CCCN2CCN(c3cccc(Cl)c3)CC2)c(=O)c1N,20,0.1,15.5,100,0,–,–,–,–,Licking latency (Mus musculus [27]): 32.7; Licking latency (Mus musculus [28]): 33.2; Licking latency (Mus musculus [29]): 23.7; Licking latency (Mus musculus [30]): 34.3

# Source: ChEMBL document CHEMBL1136719, “[(3-Chlorophenyl)piperazinylpropyl]pyridazinones and analogues as potent antinociceptive agents” (2003)
